Test results from ChEMBL document CHEMBL1140925, “Nuclear factor-kappaB mediated inhibition of cytokine production by imidazoline scaffolds” (J Med Chem, 2009).

What was measured:
HeLa [1] = assay: Cell cycle arrest in TNF-alpha-stimulated human HeLa cells transfected with NFkappaB-Luc assessed as accumulation at G2/G1 phase at 20 uM after 8 hrs by propidium iodide-based flow cytometry; type: functional
Method in brief: (§1)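 HeLa NF-κB-luc cells (stable, hygromycin-selected) were treated with vehicle (1% DMSO) or compound at 40–0.2 µM final for 8 h at 37 °C, 5% CO2. Adherent cells were trypsinized, resuspended in PBS/50% FBS, fixed overnight in 70% ice-cold ethanol and washed with cold PBS/10% FBS, then analysed for cell cycle by flow cytometry.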

HeLa [2] = assay: Cell cycle arrest in TNF-alpha-stimulated human HeLa cells transfected with NFkappaB-Luc assessed as accumulation at S phase at 20 uM after 8 hrs by propidium iodide-based flow cytometry; type: functional; method in brief: as §1
HeLa [3] = assay: Cell cycle arrest in TNF-alpha-stimulated human HeLa cells transfected with NFkappaB-Luc assessed as accumulation at diploid G2 phase at 20 uM after 8 hrs by propidium iodide-based flow cytometry; type: functional; method in brief: as §1
HeLa [4] = assay: Cell cycle arrest in human HeLa cells transfected with NFkappaB-Luc assessed as accumulation at G2/G1 phase at 20 uM after 8 hrs by propidium iodide-based flow cytometry; type: functional; method in brief: as §1
HeLa [5] = assay: Cell cycle arrest in human HeLa cells transfected with NFkappaB-Luc assessed as accumulation at diploid stage at 20 uM after 8 hrs by propidium iodide-based flow cytometry; type: functional; method in brief: as §1
HeLa [6] = assay: Cell cycle arrest in TNF-alpha-stimulated human HeLa cells transfected with NFkappaB-Luc assessed as accumulation at diploid G2 phase at 0.05 uM after 8 hrs by propidium iodide-based flow cytometry; type: functional
HeLa [7] = assay: Cell cycle arrest in TNF-alpha-stimulated human HeLa cells transfected with NFkappaB-Luc assessed as accumulation at S phase at 0.05 uM after 8 hrs by propidium iodide-based flow cytometry; type: functional
[8] = Cytotoxicity against human whole blood lymphocytes assessed as survival cell count in millions at 10 uM by trypan blue staining based hemocytometer
[9] = Cytotoxicity against human whole blood lymphocytes assessed as survival cell count in millions at 1 uM by trypan blue staining based hemocytometer
[10] = Cytotoxicity against human whole blood IL-1-beta-stimulated lymphocytes assessed as survival cell count in millions at 10 uM by trypan blue staining based hemocytometer
[11] = Cytotoxicity against human whole blood IL-1-beta-stimulated lymphocytes assessed as survival cell count in millions at 1 uM by trypan blue staining based hemocytometer
HeLa [12] = assay: Effect on cell cycle arrest in human HeLa cells assessed as cell debris level at 20 uM after 8 hrs by propidium iodide-based flow cytometry; type: functional
Method in brief: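 Cells were exposed to vehicle (1% DMSO) or compound for 8 h at 37 °C, 5% CO₂. They were then trypsinized, resuspended in PBS with 50% FBS, fixed overnight in ice-cold 70% ethanol, and washed twice with ice-cold PBS containing 10% FBS before flow cytometric cell-cycle analysis.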

HeLa [13] = assay: Effect on cell cycle arrest in TNF-alpha-stimulated human HeLa cells assessed as cell aggregate level at 10 uM after 8 hrs by propidium iodide-based flow cytometry; type: functional
HeLa [14] = assay: Effect on cell cycle arrest in TNF-alpha-stimulated human HeLa cells assessed as cell debris level at 5 uM after 8 hrs by propidium iodide-based flow cytometry; type: functional
HeLa [15] = assay: Effect on cell cycle arrest in TNF-alpha-stimulated human HeLa cells assessed as cell debris level at 0.5 uM after 8 hrs by propidium iodide-based flow cytometry; type: functional
HeLa [16] = assay: Effect on cell cycle arrest in TNF-alpha-stimulated human HeLa cells assessed as cell debris level at 0.1 uM after 8 hrs by propidium iodide-based flow cytometry; type: functional
HeLa [17] = assay: Effect on cell cycle arrest in TNF-alpha-stimulated human HeLa cells assessed as cell debris level at 0.05 uM after 8 hrs by propidium iodide-based flow cytometry; type: functional
HeLa [18] = assay: Effect on cell cycle arrest in TNF-alpha-stimulated human HeLa cells assessed as cell aggregate level at 0.05 uM after 8 hrs by propidium iodide-based flow cytometry; type: functional
HeLa [19] = assay: Cell cycle arrest in TNF-alpha-stimulated human HeLa cells transfected with NFkappaB-Luc assessed as accumulation at diploid stage at 0.1 uM after 8 hrs by propidium iodide-based flow cytometry; type: functional
[20] = Cytotoxicity against human whole blood lymphocytes assessed as survival cell count in millions at 20 uM by trypan blue staining based hemocytometer
[21] = Inhibition of TNF-alpha-induced NF-kappaB-mediated transcription expressed in human HeLa cells preincubated for 30 mins before addition of TNFalpha measured after 8 hrs by luciferase reporter gene assay; type: cell-based
Method in brief: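 HeLa/NF-κB-luc cells (5.0 × 10⁵ cells/mL) were grown 24 h, then switched to serum-free DMEM. They were pretreated 30 min at 37 °C with 0.05–20 µM imidazoline (1% DMSO vehicle), then stimulated with 25 ng/mL TNF-α for 8 h. Steady-Glo luminescence was normalized to TNF-α activation, and EC50 was taken from a variable-slope sigmoidal fit. Values are the mean of two independent experiments.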

[22] = Inhibition of TNF-alpha-induced NF-kappaB-mediated transcription expressed in human HeLa cells co-transfected with renilla luciferase-TK gene preincubated for 30 mins before TNFalpha challenge measured after 8 hrs by dual-glo luciferase reporter gene assay; type: cell-based
Method in brief: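 HeLa cells were transiently cotransfected (lipofectamine 2000, 5–6 h) with 6×κB pNF-κB-luc and the pRL-TK Renilla control, then grown 24 h. They were pretreated 30 min with 0.312–20 µM (1% DMSO vehicle), then stimulated with 25 ng/mL TNF-α for 8 h at 37 °C. Dual-Glo firefly signal was normalized to Renilla luminescence.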

Blood [23] = assay: Antiinflammatory activity in human whole blood assessed as inhibition of IL-1-beta-induced IL6 production preincubated 2 hrs before addition of IL1-beta measured after 18 hrs by ELISA; type: functional, tissue-based
Method in brief: (§2)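 Human blood from donors with white count in the normal range, diluted 1:10 in RPMI-1640 with 10% FBS, penicillin and streptomycin. Aliquots were preincubated with vehicle (0.1% DMSO final) or compound at 10, 3, 1, 0.3 or 0.1 µM final for 2 h at 37 °C, 5% CO2. IL-1β (200 U/mL) was then added for 18 h, and plasma was collected and frozen. Cytokine was measured by ELISA.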

Blood [24] = assay: Antiinflammatory activity in human whole blood assessed as inhibition of IL-1-beta-induced IL6 production after 18 hrs by ELISA; type: functional, tissue-based; method in brief: as §2
HeLa [25] = assay: Cell cycle arrest in TNF-alpha-stimulated human HeLa cells transfected with NFkappaB-Luc assessed as accumulation at S phase at 1 uM after 8 hrs by propidium iodide-based flow cytometry; type: functional
HeLa [26] = assay: Cell cycle arrest in TNF-alpha-stimulated human HeLa cells transfected with NFkappaB-Luc assessed as accumulation at S phase at 5 uM after 8 hrs by propidium iodide-based flow cytometry; type: functional; method in brief: as §1
HeLa [27] = assay: Cell cycle arrest in TNF-alpha-stimulated human HeLa cells transfected with NFkappaB-Luc assessed as accumulation at diploid stage at 5 uM after 8 hrs by propidium iodide-based flow cytometry; type: functional; method in brief: as §1
HeLa [28] = assay: Cell cycle arrest in TNF-alpha-stimulated human HeLa cells transfected with NFkappaB-Luc assessed as accumulation at G2/G1 phase after 8 hrs by propidium iodide-based flow cytometry

Compound `CCOC(=O)[C@]1(c2ccccc2)N=C(c2ccccc2)N(Cc2ccccc2)[C@@H]1c1ccccc1` (racemic) has a Ratio (HeLa [1]) of 1.9, an Activity (HeLa [2]) of 19.29% and an Activity (HeLa [3]) of 14.75%. For the same compound, the Ratio (HeLa [4]) was 1.9, the Activity (HeLa [5]) was 100% and the Activity (HeLa [6]) was 12.9%. The Activity (HeLa [7]) was 22.8%, the Activity [8] was 1.6 mL⁻¹ and the Activity [9] was 1.2 mL⁻¹. It also gave an Activity [10] of 1.48 mL⁻¹, an Activity [11] of 1.42 mL⁻¹ and an Activity (HeLa [12]) of 9.42%. For the same compound, the Activity (HeLa [13]) was 0%, the Activity (HeLa [14]) was 2.7% and the Activity (HeLa [15]) was 3.68%. It also gave an Activity (HeLa [16]) of 2%, an Activity (HeLa [17]) of 2.47% and an Activity (HeLa [18]) of 0%. It also gave an Activity (HeLa [19]) of 100%, a Cell count [20] of 0.2617 and an EC50 [21] of 2500 nM. It also gave an EC50 [22] of 4670 nM, a logIC50 (Blood [23]) of 0.07 and an EC50 (Blood [24]) of 1830 nM. For the same compound, the Activity (HeLa [25]) was 22.9%, the Activity (HeLa [26]) was 19.8% and the Activity (HeLa [27]) was 100%. It also gave a Ratio (HeLa [28]) of 1.91.
